≈ marks a conversion by molar mass, not a printed value.
How the values were obtained:
[1] = target: T1, PA-I galactophilic lectin (Pseudomonas aeruginosa (strain ATCC 15692 / PAO1 / 1C / PRS 101 / LMG12228), UniProt Q05097); test: Competitive binding affinity to recombinant Pseudomonas aeruginosa LecA expressed in Escherichia coli BL21(DE3) incubated for 30 to 60 mins by fluorescent polarization assay
T1 sequence (Q05097 whole entry): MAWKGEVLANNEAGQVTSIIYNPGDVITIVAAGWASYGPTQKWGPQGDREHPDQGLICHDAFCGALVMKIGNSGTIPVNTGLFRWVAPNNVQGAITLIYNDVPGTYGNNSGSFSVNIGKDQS
How it was run: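 Recombinant LecA (E. coli BL21(DE3), galactosyl-sepharose purified) at 40 μM with 20 nM fluorescein-galactoside reporter in TBS/Ca pH 7.4; compounds serially diluted with 30% DMSO co-solvent, technical triplicates; 30–60 min at 22 °C; fluorescence polarization (ex 485/em 535); four-parameter fit with plateaus fixed by pNP-β-D-Gal control; ≥3 independent experiments.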

Pseudomonas aeruginosa [2] = test: (§1) Antibacterial activity against Pseudomonas aeruginosa PA14 assessed inhibition of bacterial growth preincubated for 3 hrs in matrix containing human blood plasma spiked with fresh LB medium in PBS followed by overnight grown bacterial culture addition incubated for 18 to 20 hrs by broth microdilution method; format: functional; conditions: time 21-23 hrs
How it was run: (§2)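 Prodrug serial dilutions in PBS/20% DMSO (1 mM to 1.9 μM) were diluted about 1:20 into matrix. Matrices: plasma 5 mL + PA14 LB-culture sterile filtrate 1 mL + PBS 4 mL; filtrate 1 mL + PBS 9 mL; PBS alone; plasma 5 mL + LB 1 mL + PBS 4 mL. Preincubation was 3 h at 37 °C, or <10 min at room temperature.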

Elastase [3] = target: T2, Elastase (Pseudomonas aeruginosa (strain ATCC 15692 / PAO1 / 1C / PRS 101 / LMG12228), UniProt P14756); test: Prodrug activation assessed as LasB-mediated drug release in Pseudomonas aeruginosa PA14 cell supernatant in presence of human blood plasma and measured for 3 hrs by HPLC-MS analysis; format: cell-free
Pseudomonas aeruginosa [4] = test: as §1, with “Pseudomonas aeruginosa cell culture supernatant” for “human blood plasma spiked with fresh LB medium”, “PBS buffer” for “PBS”; format: functional; conditions: time 21-23 hrs; how it was run: as §2
Pseudomonas aeruginosa [5] = test: as §1, with “containing 50%” for “containing”, “and 10% Pseudomonas aeruginosa cell culture supernatant” for “spiked with fresh LB medium”; format: functional; conditions: time 21-23 hrs; how it was run: as §2
[6] = Stability of compound in human blood plasma spiked with Pseudomonas aeruginosa PA14 matrix assessed as hydrolysis of prodrug and measured upto 3 hrs by HPLC-MS/MS analysis; format: ADME, cell-free
[7] = target: Fucose-binding lectin PA-IIL (Pseudomonas aeruginosa (strain ATCC 15692 / DSM 22644 / CIP 104116 / JCM14847 / LMG 12228 / 1C / PRS 101 / PAO1), UniProt Q9HYN5); test: Competitive binding affinity to recombinant Pseudomonas aeruginosa PAO1 LecB expressed in Escherichia coli BL21(DE3) incubated for 4 to 8 hrs by fluorescent polarization assay
Pseudomonas aeruginosa [8] = test: Antibacterial activity against Pseudomonas aeruginosa PA14 assessed inhibition of bacterial growth preincubated for 3 hrs in PBS buffer followed by overnight grown bacterial culture addition incubated for 18 to 20 hrs by broth microdilution method; format: functional; conditions: time 21-23 hrs; how it was run: as §2
Pseudomonas aeruginosa [9] = test: as §1, with “10 mins” for “3 hrs”; format: functional; how it was run: as §2
Pseudomonas aeruginosa [10] = test: as §1, with “10 mins” for “3 hrs”, “Pseudomonas aeruginosa cell culture supernatant” for “fresh LB medium”, “PBS buffer” for “PBS”; format: functional; how it was run: as §2
Pseudomonas aeruginosa [11] = test: as §1, with “Pseudomonas aeruginosa cell culture supernatant” for “fresh LB medium”, “PBS buffer” for “PBS”; format: functional; how it was run: as §2
Pseudomonas aeruginosa [12] = test: Antibacterial activity against Pseudomonas aeruginosa PA14 assessed inhibition of bacterial growth preincubated for 10 mins in PBS buffer followed by overnight grown bacterial culture addition incubated for 18 to 20 hrs by broth microdilution method; format: functional; how it was run: as §2
Pseudomonas aeruginosa [13] = test: Antibacterial activity against Pseudomonas aeruginosa PA14 assessed inhibition of bacterial growth incubated for 18 to 20 hrs by broth microdilution method; format: functional; conditions: time 18-20 hrs
How it was run: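 Broth microdilution per EUCAST in Müller-Hinton broth II, no matrix preincubation. […] Inoculum from overnight LB-agar colonies adjusted to OD600 0.08–0.13, diluted 1:100, final 5 × 10^5 cfu/mL.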

Elastase [14] = target: T2, Elastase; test: Prodrug activation assessed as LasB- mediated drug release in Pseudomonas aeruginosa PA14 cell supernatant and measured after 24 hrs by HPLC-MS analysis
[15] = Stability in mouse plasma assessed as half life at 1 uM and measured upto 240 mins by HPLC-MS/MS analysis; format: ADME, cell-free; conditions: 4 h
How it was run: (§3)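 Compound at 1 μM final in prewarmed mouse or human plasma (pH 7.4), 37 °C, sampled at 0–240 min; extracted with acetonitrile containing caffeine internal standard; HPLC-MS/MS, peak area normalized to internal standard and time 0; procaine and procainamide controls; ≥3 independent repeats.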

A549 = test: Cytotoxicity against human A549 cells assessed as reduction in cell viability incubated for 24 hrs by MTT assay
[16] = Protein binding in human plasma at 1 uM incubated for incubated for 2 hrs by HPLC-MS/MS analysis; format: ADME, cell-free
How it was run: (§4)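 Rapid equilibrium dialysis; compound at 1 μM final in pooled CD-1 mouse plasma or pooled mixed-gender human plasma, dialysed against buffer; naproxen as high-binding control.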

[17] = Stability in human plasma assessed as half life at 1 uM and measured upto 240 mins by HPLC-MS/MS analysis; format: ADME, cell-free; conditions: 4 h; how it was run: as §3
[18] = Protein binding in CD-1 mouse plasma at 1 uM incubated for incubated for 2 hrs by HPLC-MS/MS analysis; format: ADME, cell-free; how it was run: as §4
[19] = Metabolic stability in mouse liver microsomes assessed as half life at 100 uM preincubated for 5 mins followed by NADPH addition and measured upto 60 mins by HPLC-MS/MS analysis; format: ADME, Microsome; conditions: time 65 min
How it was run: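 Thawed mouse liver microsomes (20 mg/mL stock) were pre-incubated with compound (100 μM stock) in 100 mM phosphate buffer for 5 min at 37 °C. Reactions were started with NADPH (20 mM stock) and run in triplicate at 37 °C with shaking. Samples taken at 0, 5, 15, 30 and 60 min were quenched with acetonitrile and analysed by HPLC-MS/MS. Peak areas were normalised to 0 min, and half-life came from linear regression.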

[20] = Metabolic stability in mouse liver microsomes assessed as intrinsic clearance measured per mg protein at 100 uM preincubated for 5 mins followed by NADPH addition and measured upto 60 mins by HPLC-MS/MS analysis; format: ADME, Microsome; conditions: time 65 min, read-out: CLH
How it was run: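 Mouse liver microsomes (5 μL of 20 mg/mL) were mixed with 2 μL of 100 μM compound in 100 mM phosphate buffer and warmed 5 min at 37 °C. NADPH (10 μL of 20 mM) started the reaction, run in triplicate at 150 rpm. Samples were quenched with acetonitrile at 0–60 min and read by HPLC-MS/MS. Half-life came from linear regression of the 0-min-normalized areas, and CLint was derived from it.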

[21] = Drug uptake in human A549 cells assessed as intracellular accumulation at 10 ug/ml incubated for 15 to 60 mins by HPLC-MS/MS analysis; format: ADME, cell-based; conditions: time 15-60 min, dose 10 µg/ml
How it was run: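 A549 cells grown to 95% confluence in DMEM/10% FCS, exposed to 10 μg/mL compound for 15, 30 and 60 min at 37 °C; washed twice with PBS, lysed in MeOH; medium, washes and extracts extracted with MeOH containing caffeine internal standard and quantified by HPLC-MS/MS against calibration/QC samples; technical duplicates, two biological replicates.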

T2 sequence (P14756 whole entry): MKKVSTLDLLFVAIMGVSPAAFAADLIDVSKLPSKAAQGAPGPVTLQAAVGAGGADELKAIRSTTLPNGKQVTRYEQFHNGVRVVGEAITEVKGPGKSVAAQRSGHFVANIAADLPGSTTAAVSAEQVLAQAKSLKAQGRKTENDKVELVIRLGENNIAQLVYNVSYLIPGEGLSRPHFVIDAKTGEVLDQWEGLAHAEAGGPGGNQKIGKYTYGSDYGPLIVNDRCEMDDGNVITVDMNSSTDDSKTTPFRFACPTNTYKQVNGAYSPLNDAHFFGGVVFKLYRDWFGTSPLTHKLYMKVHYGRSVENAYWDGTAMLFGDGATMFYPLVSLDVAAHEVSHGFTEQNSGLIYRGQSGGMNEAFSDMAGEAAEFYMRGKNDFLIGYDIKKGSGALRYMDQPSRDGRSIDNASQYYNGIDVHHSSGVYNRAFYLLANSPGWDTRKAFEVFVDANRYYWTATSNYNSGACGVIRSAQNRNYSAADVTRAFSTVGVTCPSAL
Fucose-binding lectin PA-IIL, sequence (Q9HYN5 whole entry): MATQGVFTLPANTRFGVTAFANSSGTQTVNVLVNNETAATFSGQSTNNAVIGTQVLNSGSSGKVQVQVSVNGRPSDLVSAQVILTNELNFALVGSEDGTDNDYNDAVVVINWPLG

With `O=[N+]([O-])c1ccc(O[C@@H]2O[C@H](CO)[C@H](O)[C@H](O)[C@H]2O)cc1` the IC50 [1] was 61.9 µM.
In the case of `CC(C)C[C@H](NC(=O)CNC(=O)[C@H](C)NC(=O)c1ccc(S(=O)(=O)NC[C@H]2O[C@@H](C)[C@@H](O)[C@@H](O)[C@@H]2O)cc1)C(=O)N[C@@H](C)C(=O)N1CCN(c2cc3c(cc2F)c(=O)c(C(=O)O)cn3C2CC2)CC1`, the MIC (Pseudomonas aeruginosa [2]) is reported as ≥ 25 µM, the Drug metabolism (Elastase [3]) is reported as “Metabolite_Notdetected” and the MIC (Pseudomonas aeruginosa [4]) is reported as ≥ 25 µM. For the same compound, the MIC (Pseudomonas aeruginosa [5]) was ≥ 25 µM, the Stability [6] was “Stable” and the IC50 [7] was 4.63 µM. The MIC (Pseudomonas aeruginosa [8]) was > 25 µM, the MIC (Pseudomonas aeruginosa [9]) was ≥ 25 µM and the MIC (Pseudomonas aeruginosa [10]) was ≥ 25 µM. For the same compound, the MIC (Pseudomonas aeruginosa [11]) was ≥ 25 µM and the MIC (Pseudomonas aeruginosa [12]) was > 25 µM.
For `CC(C)C[C@H](N)C(=O)N[C@@H](C)C(=O)N[C@H]1CCN(c2cc3c(cc2F)c(=O)c(C(=O)O)cn3C2CC2)C1`, the MIC (Pseudomonas aeruginosa [13]) was 58 µM (≈ 29.9 µg/mL) and the Drug metabolism (Elastase [14]) was “Metabolite_Notdetected”.
For `CC(C)C[C@H](NC(=O)CNC(=O)[C@H](C)NC(=O)c1ccc(S[C@@H]2O[C@H](CO)[C@H](O)[C@H](O)[C@H]2O)cc1)C(=O)N[C@@H](C)C(=O)N[C@H]1CCN(c2cc3c(cc2F)c(=O)c(C(=O)O)cn3C2CC2)C1`, the t1/2 [15] was > 4 h, the MIC (Pseudomonas aeruginosa [2]) was 0.78 µM (≈ 0.735 µg/mL) and the Drug metabolism (Elastase [3]) was “Metabolite_Detected”. The MIC (Pseudomonas aeruginosa [4]) was 0.195 µM (≈ 0.184 µg/mL), the MIC (Pseudomonas aeruginosa [5]) was 0.1 µM (≈ 0.0942 µg/mL) and the IC50 (A549) was 21.7 µM. The Stability [6] was “Stable”, the PPB [16] was 97.2% and the t1/2 [17] was > 4 h. For the same compound, the MIC (Pseudomonas aeruginosa [8]) was > 25 µM, the IC50 [1] was 29.8 µM and the MIC (Pseudomonas aeruginosa [9]) was ≥ 25 µM. It also gave an MIC (Pseudomonas aeruginosa [10]) of 0.195 µM (≈ 0.184 µg/mL), a PPB [18] of 74% and an MIC (Pseudomonas aeruginosa [11]) of 0.78 µM (≈ 0.735 µg/mL). The MIC (Pseudomonas aeruginosa [12]) was > 25 µM.
With `Cl.N[C@H]1CCN(c2cc3c(cc2F)c(=O)c(C(=O)O)cn3C2CC2)C1` the t1/2 [15] was > 4 h, the half-life at 100 µM [19] was > 1 h and the MIC (Pseudomonas aeruginosa [13]) was 0.027 µM. For the same compound, the microsomal CLint at 100 µM [20] was < 23 µL/min/mg, the t1/2 [17] was 2.25 h and the Drug uptake [21] was 2000 ng/mL.
`CC(C)C[C@H](N)C(=O)N[C@@H](C)C(=O)NC[C@H]1CCN(c2cc3c(cc2F)c(=O)c(C(=O)O)cn3C2CC2)C1` showed an MIC (Pseudomonas aeruginosa [13]) of 28 µM (≈ 14.8 µg/mL).

From ChEMBL document CHEMBL5108061, “Lectin-Targeted Prodrugs Activated by Pseudomonas aeruginosa for Self-Destructive Antibiotic Release” (J Med Chem, 2022)
